Assay results reported in ChEMBL document CHEMBL3779828, “Discovery of the Aryl-phospho-indole IDX899, a Highly Potent Anti-HIV Non-nucleoside Reverse Transcriptase Inhibitor” (J Med Chem, 2016).
≈ marks a conversion by molar mass, not a printed value.

What was measured:
[1] = Aqueous solubility of the compound at pH 7; format: physicochemical; conditions: aqueous medium
[2] = Cmax in fed beagle dog at 1 mg/kg, iv after 0.083 to 24 hrs by LC-MS/MS method; format: ADME, organism-based, Canis lupus familiaris; design: dose 1 mg/kg, route intravenous; conditions: in vivo
In short: (§1)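 Fed beagle dogs and fed male cynomolgus monkeys were dosed at 1 mg/kg IV or 5 mg/kg PO in 10% dimethylacetamide/10% ethanol/80% PEG400. Femoral-vein blood was drawn predose and at 0.083–24 h into lithium-heparin tubes. Plasma was stored at -70 °C and parent drug was measured by LC-MS/MS. Values are mean parameters (n=3 or 2).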

[3] = Half life in fed beagle dog at 5 mg/kg, po by LC-MS/MS method; format: ADME, organism-based, Canis lupus familiaris; conditions: in vivo; in short: as §1
[4] = Clearance in fasted Sprague-Dawley rat at 2 mg/kg, iv after 0.083 to 24 hrs by LC-MS/MS method; format: ADME, organism-based; conditions: in vivo
[5] = Half life in fasted Sprague-Dawley rat at 10 mg/kg, po by LC-MS/MS method; format: ADME, organism-based; conditions: in vivo
In short: (§2)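 Fasted Sprague Dawley rats received 10 mg/kg orally in 10% dimethylacetamide/10% ethanol/80% PEG400. Plasma was stored at -70 °C until LC-MS/MS quantitation. Values are mean parameters (n=3 or 2).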

[6] = Oral bioavailability in fed cynomolgus monkey at 5 mg/kg after 0.083 to 24 hrs by LC-MS/MS method; format: ADME, organism-based, Macaca fascicularis; conditions: in vivo; in short: as §1
[7] = Half life in rat hepatocytes; format: ADME, cell-based, Hepatocyte
In short: (§3)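 Metabolic stability was measured in hepatocytes as the half-life (min) of parent compound depletion. Values come from independent experiments using hepatocytes from 5 to 7 donors.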

[8] = Oral bioavailability in fed beagle dog at 5 mg/kg after 0.083 to 24 hrs by LC-MS/MS method; format: ADME, organism-based, Canis lupus familiaris; conditions: in vivo; in short: as §1
[9] = Cmax in fed cynomolgus monkey at 1 mg/kg, iv after 0.083 to 24 hrs by LC-MS/MS method; format: ADME, organism-based, Macaca fascicularis; design: dose 1 mg/kg, route intravenous; conditions: in vivo; in short: as §1
[10] = Tmax in fed cynomolgus monkey at 5 mg/kg, po by LC-MS/MS method; format: ADME, organism-based, Macaca fascicularis; conditions: in vivo; in short: as §1
[11] = Cmax in fed cynomolgus monkey at 5 mg/kg, po after 0.083 to 24 hrs by LC-MS/MS method; format: ADME, organism-based, Macaca fascicularis; design: dose 5 mg/kg, route oral; conditions: in vivo; in short: as §1
[12] = Clearance in fed beagle dog at 1 mg/kg, iv after 0.083 to 24 hrs by LC-MS/MS method; format: ADME, organism-based, Canis lupus familiaris; conditions: in vivo; in short: as §1
[13] = Cmax in fasted Sprague-Dawley rat at 2 mg/kg, iv after 0.083 to 24 hrs by LC-MS/MS method; format: ADME, organism-based; design: dose 2 mg/kg, route intravenous; conditions: in vivo
[14] = Half life in fed cynomolgus monkey at 5 mg/kg, po by LC-MS/MS method; format: ADME, organism-based, Macaca fascicularis; conditions: in vivo; in short: as §1
[15] = Cmax in fed beagle dog at 5 mg/kg, po after 0.083 to 24 hrs by LC-MS/MS method; format: ADME, organism-based, Canis lupus familiaris; design: dose 5 mg/kg, route oral; conditions: in vivo; in short: as §1
[16] = Clearance in fed cynomolgus monkey at 1 mg/kg, iv after 0.083 to 24 hrs by LC-MS/MS method; format: ADME, organism-based, Macaca fascicularis; conditions: in vivo; in short: as §1
[17] = Half life in fasted Sprague-Dawley rat at 2 mg/kg, iv by LC-MS/MS method; format: ADME, organism-based; conditions: in vivo
[18] = Half life in monkey hepatocytes; format: ADME, cell-based, Macaca mulatta, Hepatocyte; conditions: rhesus monkey; in short: as §3
[19] = test system: Human immunodeficiency virus 1; test: Potency index, ratio of EFV EC50 to compound EC50 for HIV1 harboring reverse transcriptase Y181C/K103N double mutant; format: functional
[20] = test system: Human immunodeficiency virus 1; test: Antiviral activity against HIV1 harboring reverse transcriptase Y181C mutant infected in primary MT4 cells assessed as inhibition of virus-induced cytopathogenicity after 4 days by MTS assay; format: functional, organism-based; conditions: Human immunodeficiency virus 1, MT4, 96 h
[21] = Half life in fed cynomolgus monkey at 1 mg/kg, iv by LC-MS/MS method; format: ADME, organism-based, Macaca fascicularis; conditions: in vivo; in short: as §1
[22] = Half life in fed beagle dog at 1 mg/kg, iv by LC-MS/MS method; format: ADME, organism-based, Canis lupus familiaris; conditions: in vivo; in short: as §1
[23] = test system: Human immunodeficiency virus 1; test: Antiviral activity against HIV1 harboring reverse transcriptase K103N mutant infected in primary MT4 cells assessed as inhibition of virus-induced cytopathogenicity after 4 days by MTS assay; format: functional, organism-based; conditions: Human immunodeficiency virus 1, MT4, 96 h
[24] = test system: Human immunodeficiency virus 1; test: Potency index, ratio of EFV EC50 to compound EC50 for HIV1 harboring reverse transcriptase K103N mutant; format: functional
[25] = Antiviral activity against HIV1 BH10 harboring wild type reverse transcriptase infected in primary MT4 cells assessed as inhibition of virus-induced cytopathogenicity after 4 days by MTS assay; format: functional, cell-based, Human immunodeficiency virus type 1 BH10; conditions: Human immunodeficiency virus 1, MT4, 96 h
[26] = Half life in dog hepatocytes; format: ADME, cell-based, Canis lupus familiaris, Hepatocyte; in short: as §3
[27] = test system: Human immunodeficiency virus 1; test: Antiviral activity against HIV1 harboring reverse transcriptase Y181C/K103N double mutant infected in primary MT4 cells assessed as inhibition of virus-induced cytopathogenicity after 4 days by MTS assay; format: functional, organism-based; conditions: Human immunodeficiency virus 1, MT4, 96 h
[28] = Cmax in fasted Sprague-Dawley rat at 10 mg/kg, po after 0.083 to 24 hrs by LC-MS/MS method; format: ADME, organism-based; design: dose 10 mg/kg, route oral; conditions: in vivo; in short: as §2
[29] = Antiviral activity against HIV1 BH10 harboring wild type reverse transcriptase infected in secondary MT4 cells assessed as inhibition of virus-induced cytopathogenicity after 4 days by MTS assay; format: functional, cell-based, Human immunodeficiency virus type 1 BH10; conditions: Human immunodeficiency virus 1, MT4, 96 h
[30] = test system: Human immunodeficiency virus 1; test: Antiviral activity against HIV1 harboring reverse transcriptase Y181C/K103N double mutant infected in secondary MT4 cells assessed as inhibition of virus-induced cytopathogenicity after 4 days by MTS assay; format: functional, organism-based; conditions: Human immunodeficiency virus 1, MT4, 96 h
[31] = test system: Human immunodeficiency virus 1; test: Antiviral activity against HIV1 harboring reverse transcriptase K103N mutant infected in secondary MT4 cells assessed as inhibition of virus-induced cytopathogenicity after 4 days by MTS assay; format: functional, organism-based; conditions: Human immunodeficiency virus 1, MT4, 96 h
[32] = test system: Human immunodeficiency virus 1; test: Antiviral activity against HIV1 harboring reverse transcriptase Y181C mutant infected in secondary MT4 cells assessed as inhibition of virus-induced cytopathogenicity after 4 days by MTS assay; format: functional, organism-based; conditions: Human immunodeficiency virus 1, MT4, 96 h

SMILES: COP(=O)(c1cc(C)cc(/C=C/C#N)c1)c1c(C(N)=O)[nH]c2ccc(Cl)cc12 (single isomer, unassigned; form 1) [FOSDEVIRINE]
- solubility [1]: 20 µM (≈ 8.28 µg/mL)
- Cmax [2]: 290 ng/mL
- half-life [3]: 2.4 h
- clearance [4]: 1.18 mL/min/kg
- half-life [5]: 5.9 h
- bioavailability [6]: 42%
- half-life [7]: 0.283 h
- bioavailability [8]: 4%
- Cmax [9]: 1460 ng/mL
- Tmax [10]: 3 h
- Cmax [11]: 945 ng/mL
- clearance [12]: 30.5 mL/min/kg
- Cmax [13]: 88 ng/mL
- half-life [14]: 3.1 h
- Cmax [15]: 18 ng/mL
- clearance [16]: 5.5 mL/min/kg
- half-life [17]: 0.2 h
- half-life [18]: 0.867 h
- Ratio EC50 [19]: 4
- EC50 [20]: 1.3 nM
- half-life [21]: 2 h
- half-life [22]: 3.9 h
- EC50 [23]: 2.8 nM
- Ratio EC50 [24]: 30
- EC50 [25]: 1 nM
- half-life [26]: 0.35 h
- EC50 [27]: 11 nM
- Cmax [28]: 25 ng/mL

SMILES: COP(=O)(c1cc(C)cc(C)c1)c1c(C(N)=O)[nH]c2ccc(Cl)cc12 (stereo unspecified)
- solubility [1]: 0.9 µM (≈ 0.339 µg/mL)
- EC50 [20]: 15 nM
- EC50 [23]: 4 nM
- EC50 [25]: 1 nM
- EC50 [27]: 238 nM

SMILES: O=C1Nc2ccc(Cl)cc2[C@@](C#CC2CC2)(C(F)(F)F)O1 [EFAVIRENZ]
- solubility [1]: < 0.5 µM
- EC50 [20]: 1.8 nM
- EC50 [23]: 37 nM
- EC50 [25]: 0.7 nM
- EC50 [27]: 58 nM

SMILES: COP(=O)(c1cc(Cl)cc(Cl)c1)c1c(C(N)=O)[nH]c2ccc(Cl)cc12 (stereo unspecified)
- EC50 [20]: 1.7 nM
- EC50 [23]: 19.9 nM
- EC50 [25]: 0.3 nM
- EC50 [27]: 248 nM

SMILES: COP(=O)(c1cncc(/C=C/C#N)c1)c1c(C(N)=O)[nH]c2ccc(Cl)cc12 (stereo unspecified)
- EC50 [20]: 2.5 nM
- EC50 [23]: 9.5 nM
- EC50 [25]: 1 nM
- EC50 [27]: 192 nM

SMILES: COP(=O)(c1cc(C)cc(/C=C/C#N)c1)c1c(C(N)=O)[nH]c2ccc(Cl)cc12 (racemic)
- EC50 [20]: 3 nM
- EC50 [23]: 3 nM
- EC50 [25]: 2.9 nM
- EC50 [27]: 16.6 nM

SMILES: COP(=O)(c1c(C(N)=O)[nH]c2ccc(Cl)cc12)C1CCCCC1 (stereo unspecified)
- EC50 [20]: 219 nM
- EC50 [23]: 101 nM
- EC50 [25]: 2.5 nM
- EC50 [27]: > 1000 nM

SMILES: COP(=O)(c1cc(C)cc(Cl)c1)c1c(C(N)=O)[nH]c2ccc(Cl)cc12 (stereo unspecified)
- EC50 [20]: 5.6 nM
- EC50 [23]: 18.8 nM
- EC50 [25]: 1.1 nM
- EC50 [27]: 114 nM

SMILES: COP(=O)(c1cccc(/C=C/C#N)c1)c1c(C(N)=O)[nH]c2ccc(Cl)cc12 (stereo unspecified)
- EC50 [29]: 3.4 nM
- EC50 [30]: 49.5 nM
- EC50 [31]: 1.8 nM
- EC50 [32]: 3.2 nM

SMILES: COP(=O)(c1cc(C)cc(C#N)c1)c1c(C(N)=O)[nH]c2ccc(Cl)cc12 (stereo unspecified)
- EC50 [20]: 3.8 nM
- EC50 [23]: 18.4 nM
- EC50 [25]: 1 nM
- EC50 [27]: 162 nM

SMILES: COP(=O)(c1cc(C)cc(F)c1)c1c(C(N)=O)[nH]c2ccc(Cl)cc12 (stereo unspecified)
- solubility [1]: 1.7 µM (≈ 0.647 µg/mL)
- EC50 [20]: 3.4 nM
- EC50 [23]: 0.5 nM
- EC50 [25]: 0.2 nM
- EC50 [27]: 69 nM
